Reference: publication PMC3134944 (Current Chemical Genomics, 2011)

Experiments:
[1] = molecular target: recombinant human GST-GAPDHS (Homo sapiens, UniProt O14556); assay: GAPDHS dose response / IC50 determination; format: biochemical
Outline: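 IC50 against GST-GAPDHS used the single-point assay conditions with two-fold serial dilutions in DMSO, giving 10 final concentrations from 80 µM to […]. Percent inhibition at each concentration was fitted to a four-parameter variable-slope equation for IC50 and Hill slope. Some runs included 0.01% Tween-20 (final). Ligand efficiency and binding efficiency index were calculated from IC50.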

GAPDH isozymes = conditions: ref PMID: 12788228, PMID: 2353814; cited from earlier work
purified his-GAPDHS = conditions: baculovirus/insect cell expressed his-GAPDHS ref 22; cited from earlier work

recombinant human GST-GAPDHS, sequence (O14556 69-408): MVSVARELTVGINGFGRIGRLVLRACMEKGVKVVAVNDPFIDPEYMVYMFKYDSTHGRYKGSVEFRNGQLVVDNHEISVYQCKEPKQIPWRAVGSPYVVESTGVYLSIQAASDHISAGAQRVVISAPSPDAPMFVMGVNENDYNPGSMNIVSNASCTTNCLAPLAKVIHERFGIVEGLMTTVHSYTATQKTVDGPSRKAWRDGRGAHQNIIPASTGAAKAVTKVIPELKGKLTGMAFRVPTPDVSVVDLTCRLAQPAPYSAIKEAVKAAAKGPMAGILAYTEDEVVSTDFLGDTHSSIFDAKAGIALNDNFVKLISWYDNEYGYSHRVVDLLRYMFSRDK

IC50 ([1]; IC50, follow up, absence of Tween-20, dry powder, no detergent): 47 µM
IC50 ([1]; IC50 in the presence of 0.01% Tween-20, dry powder, 0.01% Tween-20): 53 µM
SMILES: CC1=CC(=O)c2ccccc2C1=O [Menadione]
inhibitor of GAPDH isozymes in vivo (GAPDH isozymes): non-selective inhibitor
active in Prestwick screen against his-GAPDHS (purified his-GAPDHS): identified as actives
